One assay concerns KB. Kind of assay: Cytotoxicity against human KB cells. The class given is functional, cell-based. The method, boiled down: (§1)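 Cell growth-inhibition assay run by a previously published procedure, with Taxotere as the reference compound.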
Another assay deals with HCT-116. The assay can be described thus: Cytotoxicity against human HCT116 cells. In kind it is functional, cell-based. Put shortly: as §1
The next assay relates to MCF7. Kind of assay: Cytotoxicity against human MCF7 cells. The class given is functional, cell-based. Put shortly: as §1
Another assay has as its target Bcl-2-like protein 1 (Homo sapiens, UniProt Q07817). The assay can be described thus: Binding affinity to Bcl-xL by fluorescein-labeled Bak-BH3 peptide competition binding assay. The method, boiled down:
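Fluorescence polarization displacement: test compound competes with fluorescein-labeled Bak BH3-domain peptide for binding to Bcl-xL. Ki is derived as the dissociation constant at equilibrium against this reference ligand. Unlabeled Bak(BH3) peptide and a substituted terphenyl derivative serve as positive controls. Runs are done in duplicate.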

In a further assay the test system is L1210. Kind of assay: Cytotoxicity against mouse L1210 cells. The class given is functional, cell-based. Put shortly:
as §1

The term IC50 denotes the concentration that gives 50% inhibition. Lower therefore signals greater potency. As a reminder, the Ki is a measure of affinity in units of concentration, obtained from inhibition or displacement. A low value points to a stronger hold on the target.

Where only a bound is given, the exact number is not on record here.

Bcl-2-like protein 1, sequence (Q07817 whole entry): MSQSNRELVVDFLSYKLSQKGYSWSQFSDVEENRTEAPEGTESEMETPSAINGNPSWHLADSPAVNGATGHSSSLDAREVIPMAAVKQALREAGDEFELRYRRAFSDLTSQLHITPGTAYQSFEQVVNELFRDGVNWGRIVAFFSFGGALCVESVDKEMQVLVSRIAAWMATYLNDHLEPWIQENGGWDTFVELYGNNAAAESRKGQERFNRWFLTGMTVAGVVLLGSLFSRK

Consider `CC(=O)OC[C@]1(C)[C@@H](OC(C)=O)C[C@H](O[C@@H]2O[C@@H](C)[C@H](O)[C@@H](O)[C@H]2O)[C@]2(C)[C@H]3CC=C4[C@H]5C[C@](C)(C(=O)O)CC[C@]5(C)CC[C@@]4(C)[C@]3(C)CC[C@@H]12`, for which the IC50 with KB worked out at 8.2 µM; in the assay on HCT-116 it was 8 µM; with MCF7, 10.5 µM. The same compound had an inhibition constant (Ki) at Bcl-2-like protein 1 of 7.2 µM.
The matching figures for `CC(=O)OC[C@]1(C)[C@@H](OC(C)=O)C[C@H](O)[C@]2(C)[C@H]3CC=C4[C@H]5C[C@](C)(C(=O)O)CC[C@]5(C)CC[C@@]4(C)[C@]3(C)CC[C@@H]12`: 5.4 µM, 4.7 µM, 6 µM and 17.8 µM.
The like results for `COC(=O)[C@]1(C)CC[C@]2(C)CC[C@]3(C)C(=CC[C@@H]4[C@@]5(C)[C@@H](O[C@@H]6O[C@@H](C)[C@H](O)[C@@H](O)[C@H]6O)C[C@H](O)[C@@](C)(COC(C)=O)[C@@H]5CC[C@]43C)[C@H]2C1` were, in that order, 0.7 µM, 0.4 µM, 0.5 µM and greater than 100 µM.
`CC(C)=CC(=O)O[C@@H]1CC(C)(C)C[C@@H]2C3=CC[C@@H]4[C@@]5(C)CCC(=O)[C@](C)(CO)[C@@H]5CC[C@@]4(C)[C@]3(C)CC[C@]21C(=O)O`: the IC50 worked out at 35.5 µM in the assay with KB, 11.4 µM in the assay with HCT-116, 42.5 µM in the assay on MCF7 and 12.3 µM in the assay on L1210. On Bcl-2-like protein 1, this compound came in with an inhibitory constant (Ki) of 5.3 µM.
With `COC(=O)[C@]1(C)CC[C@]2(C)CC[C@]3(C)C(=CC[C@@H]4[C@@]5(C)[C@@H](O[C@@H]6O[C@@H](C)[C@H](O)[C@@H](O)[C@H]6O)C[C@H](OC(C)=O)[C@@](C)(COC(C)=O)[C@@H]5CC[C@]43C)[C@H]2C1`, the values for the IC50 with KB, in the assay with HCT-116 and in the assay with MCF7 were 0.9 µM, 0.3 µM and 0.6 µM, respectively. This compound also came in with an inhibition constant (Ki) on Bcl-2-like protein 1 greater than 100 µM.
With `COC(=O)[C@]1(C)CC[C@]2(C)CC[C@]3(C)C(=CC[C@@H]4[C@@]5(C)[C@@H](O)C[C@H](O)[C@@](C)(COC(C)=O)[C@@H]5CC[C@]43C)[C@H]2C1`, the IC50 in the assay with KB amounted to 2.9 µM; with HCT-116, 1.7 µM; in the assay with MCF7, 4.6 µM. Moreover, the Ki at Bcl-2-like protein 1 was greater than 100 µM.
For `CC(=O)O[C@@]12CO[C@@H]1C[C@H](O)[C@@]1(C)C(=O)[C@H](O)C3=C(C)[C@@H](OC(=O)[C@H](O)[C@@H](NC(=O)OC(C)(C)C)c4ccccc4)C[C@@](O)([C@@H](OC(=O)c4ccccc4)[C@H]21)C3(C)C` [DOCETAXEL], the half-maximal inhibitory concentration (IC50) with KB came to 0.00015 µM; in the assay on HCT-116 it was 0.0012 µM; in the assay on MCF7, 0.0007 µM.
`C/C=C(/C)C(=O)O[C@@H]1CC(C)(C)C[C@@H]2C3=CC[C@@H]4[C@@]5(C)CCC(=O)[C@](C)(CO)[C@@H]5CC[C@@]4(C)[C@]3(C)CC[C@]21C(=O)O` [ICTEROGENIN]: the IC50 worked out at 15 µM in the assay on KB, 5.8 µM with HCT-116, 11.3 µM in the assay on MCF7 and 6.8 µM with L1210. The compound further yielded a Ki at Bcl-2-like protein 1 of 7.6 µM.
On to `C/C=C(/C)C(=O)O[C@@H]1CC(C)(C)C[C@H]2C3=CC[C@@H]4[C@@]5(C)CCC(=O)C(C)(C)[C@@H]5CC[C@@]4(C)[C@]3(C)CC[C@@]12C(=O)O` [LANTADENE A], for which the half-inhibitory concentration (IC50) with KB was 15.8 µM; in the assay on HCT-116, 41.8 µM; in the assay with MCF7 it was 44.7 µM; in the assay on L1210, 16.3 µM. Besides, the Ki at Bcl-2-like protein 1 was greater than 100 µM.
The like results for `CC(C)=CC(=O)O[C@@H]1CC(C)(C)C[C@@H]2C3=CC[C@@H]4[C@@]5(C)CCC(=O)C(C)(C)[C@@H]5CC[C@@]4(C)[C@]3(C)CC[C@]21C(=O)O` [LANTADENE B] were, in that order, 25.3 µM, 11.4 µM, 44 µM, 16.1 µM and greater than 100 µM.

The values are drawn from ChEMBL document CHEMBL1152410, “Cytotoxic pentacyclic triterpenoids from Combretum sundaicum and Lantana camara as inhibitors of Bcl-xL/BakBH3 domain peptide interaction” (J Nat Prod, 2009).
